HSV augment – HSV replication enhancement; HSV replication augmentation in cells, fold increase; maximum fold increase; hit rate 0.005% among 220,000; AID 1956; in the data active = maximum fold increase above about 1.5; tested in PC3 cells
KCC2 mod – modulators of human KCC2 chloride dependent transport | KCC2 cells, thallium flux FluoZin-2 fluorescence | hit rate 2.2% among 190,000 | AID 1456 | B-score of Tl+ flux slope (higher = more flux/activation; lower = inhibition) at 10 µM | Q9H2X9;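 active = thallium flux slope and its plate-corrected score both differing from the plate sample mean at a set confidence after two filtering rounds, in either direction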;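 also: slope of fluorescence scaled to starting intensity during 10 to 20 s after thallium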
Target sequence (Q9H2X9 whole entry, looked up): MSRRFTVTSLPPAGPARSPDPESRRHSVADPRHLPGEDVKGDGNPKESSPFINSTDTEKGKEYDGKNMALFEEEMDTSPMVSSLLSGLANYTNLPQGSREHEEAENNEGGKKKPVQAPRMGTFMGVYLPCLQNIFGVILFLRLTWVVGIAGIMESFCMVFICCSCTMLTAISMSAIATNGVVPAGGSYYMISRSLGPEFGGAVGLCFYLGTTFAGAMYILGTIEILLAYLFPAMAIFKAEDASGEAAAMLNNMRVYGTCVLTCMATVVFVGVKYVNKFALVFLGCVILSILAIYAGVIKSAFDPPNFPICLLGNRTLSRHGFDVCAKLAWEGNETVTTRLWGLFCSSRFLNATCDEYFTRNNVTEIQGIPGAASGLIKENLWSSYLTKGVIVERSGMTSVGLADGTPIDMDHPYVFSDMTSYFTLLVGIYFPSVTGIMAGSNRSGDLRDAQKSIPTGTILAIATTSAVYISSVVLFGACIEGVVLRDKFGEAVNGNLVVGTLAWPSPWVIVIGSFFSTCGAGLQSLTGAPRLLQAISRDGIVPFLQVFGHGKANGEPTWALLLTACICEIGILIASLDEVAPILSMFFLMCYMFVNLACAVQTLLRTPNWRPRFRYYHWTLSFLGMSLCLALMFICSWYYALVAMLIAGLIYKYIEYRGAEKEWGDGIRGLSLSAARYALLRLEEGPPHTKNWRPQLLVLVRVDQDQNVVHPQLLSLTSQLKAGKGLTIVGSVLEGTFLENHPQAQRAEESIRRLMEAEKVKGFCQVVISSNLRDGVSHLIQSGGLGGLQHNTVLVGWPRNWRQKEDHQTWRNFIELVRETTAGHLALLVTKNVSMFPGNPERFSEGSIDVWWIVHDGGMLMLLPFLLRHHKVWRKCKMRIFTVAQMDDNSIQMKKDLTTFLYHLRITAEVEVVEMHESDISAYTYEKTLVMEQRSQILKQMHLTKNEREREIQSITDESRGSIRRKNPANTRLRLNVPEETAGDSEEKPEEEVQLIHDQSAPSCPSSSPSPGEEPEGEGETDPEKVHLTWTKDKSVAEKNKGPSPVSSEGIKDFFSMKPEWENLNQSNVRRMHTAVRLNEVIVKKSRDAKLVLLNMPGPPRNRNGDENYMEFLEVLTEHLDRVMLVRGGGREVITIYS
STAT1 act – STAT1 signaling activation | activation (% of control), % at 5.5 µM | NIH 3T3 STAT1-luciferase reporter, IFN-gamma, luminescence; 100% = IFN-gamma alone, no compound | hit rate 2.6% among 200,000;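 active = activation above the screen-wide mean activation plus 3 SD, cut at about 130% in these data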;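 also: raw ratio to IFN-gamma control signal so 100% means no change and 0% no light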
STAT1 inh – inhibitors of IFN-gamma induced STAT1 signaling. inhibition, % at 5.5 µM. hit rate 0.35% among 200,000. NIH 3T3 STAT1-luciferase reporter, luminescence;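 active = inhibition above a set limit, the mean inhibition across all tested compounds plus 3 SD, cut at about 34% in these data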;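 also: 0% = IFN-gamma with DMSO and 100% = IFN-gamma with 300 µM nifuroxazide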
STAT3 blocker – reduces IL-6 driven STAT3 reporter signal; hit rate 0.89% among 190,000; inhibition, % at 5.5 µM; U3A cells, IL-6 STAT3-luciferase reporter, luminescence; host cell line lacks STAT1;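 active = inhibition above the mean inhibition across all screened compounds plus 3 SD, cut at about 44% in these data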;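 also: 0% = DMSO only wells and 100% = 100 µM nifuroxazide control wells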
STAT3 activator – activators of IL-6 induced STAT3 signaling; U3A cells, IL-6 STAT3-luciferase reporter, luminescence; 100% = signal with IL-6 EC80 alone; activation (% of control), % at 5.6 µM; hit rate 0.91% among 190,000; AID 871;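 active = activation above the screen-wide mean of compound activation plus 3 SD, cut at about 130% in these data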;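 also: 0% = background luminescence of wells with medium and substrate only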
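System – human U3A cells carrying STAT3-luciferase construct · Probe or stimulus – Interleukin-6, 33 ng/mL · Schedule – compound 1 h, then IL-6 6 h at 37 °C · Signal – luminescence from STAT3-driven luciferase reporter · Evaluation – percent of IL-6-only median luminescence · Benchmarks – IL-6-only high control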
STAT1 activ conf – confirmation of STAT1 signaling activators; shares compounds with STAT1 act; hit rate 97% among 1,200; activation (% of control), % at 5.7 µM; NIH 3T3 STAT1-luciferase reporter, IFN-gamma potentiation, luminescence; 100% = IFN-gamma EC80 alone, no compound;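 active = activation above a set limit carried over from the earlier primary STAT1 screen, cut at about 140% in these data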;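 also: simple ratio to median IFN-gamma plus DMSO wells so 0% means no light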
NFkB act – activates NF-kappaB, counter-screen to STAT1 activators. shares compounds with STAT1 act. HEK293T NF-kB luciferase reporter, TNF-alpha stimulated, luminescence; 100% = TNF-alpha with vehicle only. activation (% of control), % at 5.7 µM. hit rate 43% among 1,200;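 active = activation above the mean of solvent-only control wells plus 3 SD, set per campaign, cut at about 130% in these data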;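 also: TNF-alpha given at a submaximal dose yielding about 80% of full reporter signal; values are well signal over median control so 100% means no change and 0% no light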
STAT3 act 2 – activates human STAT3, counter-screen to STAT1 activators; shares compounds with STAT1 act; U3A cells STAT3-luciferase reporter, IL-6, luminescence; cells lack STAT1; 100 = IL-6 alone, no compound effect; activation (% of control), % at 5.7 µM; hit rate 46% among 1,200; AID 1316;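 active = activation above the solvent-only control well mean plus 3 SD, set per plate batch, cut at about 110% in these data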;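 also: 0% = no luminescence and 100% = median IL-6 plus DMSO wells; higher means more STAT3 reporter activation so hits are non-selective activators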
Starred values were filed as active, the others as inactive; i = inactive; / = not tested or not shown. Hits are enriched below; roughly 5.5% of the tested compounds scored in any of these assays.

SMILES | HSV augment | KCC2 mod | STAT1 act | STAT1 inh | STAT3 blocker | STAT3 activator | STAT1 activ conf | NFkB act | STAT3 act 2
Cc1ccc2ncccc2c1NS(=O)(=O)c1ccccc1 | i | / | 96 | 4 | 2 | 101 | / | / | /
CCOC(=O)c1c(NC(=O)C2C3CCC(O3)C2C(=O)O)sc2c1CCC(CC)C2 (stereo unspecified) | i | -0.46 | 100 | -2 | 17 | 92 | / | / | /
CN(c1ccccc1)S(=O)(=O)c1cccc(NC(=O)c2cc(=O)c3ccccc3o2)c1 | i | 0.44 | 83 | 17 | 20 | 90 | / | / | /
c1cc2c(cc1C1CCCN1)OCCCO2 (stereo unspecified) | i | -0.27 | 94 | 6 | 4 | 100 | / | / | /
CCOc1ccc(Nc2cc(=O)oc3ccccc23)cc1 | i | 0.0054 | 111 | -12 | 0 | 104 | / | / | /
CCOC(=O)CSc1nc2cc3c(cc2cc1C#N)OCO3 | i | / | 155* | -61 | -12 | 114 | 223* | 144* | 115*
Cc1ccc(NC(=O)c2ccc(OC(=O)COc3cccc(Cl)c3)cc2)cc1 | i | 0.9 | 154* | -60 | -18 | 112 | 170* | 129 | 111*
CNC(=S)N/N=C/c1cn(CCOc2cccc(OC)c2)c2ccccc12 | i | -2.1 | 100 | -1 | -2 | 103 | / | / | /
CC(Sc1nc2ccccc2s1)C(=O)N1CCOCC1 (stereo unspecified) | i | 0.022 | 104 | -4 | -26 | 124 | / | / | /
CCN1CCN(c2ccc(NC(=O)c3ccc4c(c3)[nH]c(=O)n4Cc3ccc(OC)cc3)cc2)CC1 | i | 0.16 | 99 | 1 | 6 | 95 | / | / | /
CCOC(=O)c1sc2nc3c(cc2c1N)COC(C(C)C)C3 (stereo unspecified) | i | -0.1 | 214* | -126 | 37 | 71 | 233* | 110 | 75
COC(=O)CN(c1cc(C(F)(F)F)ccc1Cl)S(C)(=O)=O | / | / | 102 | -2 | 3 | 101 | / | / | /
Cc1ccc(/C(N)=N/OC(=O)c2ccc(F)cc2)cc1 | i | / | 153* | -65 | 14 | 95 | 173* | 135* | 106
O=C(/C(C=Nc1ccc(F)cc1)=C(/O)c1ccco1)C(F)(F)F | i | 0.52 | 151* | -57 | 20 | 85 | 162* | 117 | 109
O=C(CCc1nnc(C2CCCCC2)o1)N1CCN(c2ccccc2F)CC1 | i | -0.45 | 163* | -73 | -13 | 116 | 172* | 137* | 117*
COc1ccc(NC(=O)Nc2ccc(Br)cn2)cc1 | i | 0.036 | 169* | -74 | 3 | 97 | 160* | 120 | 91
O=[N+]([O-])c1ccccc1OCc1nc(-c2cccs2)no1 | i | -1.3 | 180* | -87 | -2 | 109 | 226* | 142* | 122*
Cc1nc2ccc(-c3nc4ccccc4o3)cc2[nH]1 | i | -2.2 | 195* | -104 | 36 | 72 | 232* | 121 | 98
Cc1ccc(-n2c(C)cc(C(=O)CSc3nnnn3C)c2C)cc1 | i | -1.9 | 162* | -67 | 21 | 84 | 201* | 130 | 114*
COc1ccc(Cn2c(C3CC3)nc3ccc(NC(=O)C4CC4)cc3c2=O)cc1 | i | 0.58 | 209* | -119 | -5 | 110 | 294* | 144* | 124*
CC(=O)Nc1nonc1NC(C)=O | i | / | 103 | -3 | 1 | 103 | / | / | /
CCOc1cccc(-c2nc3cc(C)ccc3o2)c1 | i | 0.18 | 152* | -57 | -16 | 116 | 159* | 122 | 128*
Clc1ccc(-c2cnc(Oc3ccccc3)nc2)cc1 | i | -1.3 | 153* | -59 | 2 | 100 | 190* | 142* | 109
CC(NC(=O)COC(=O)c1ccc(N(C)C)cc1)c1ccccc1 (stereo unspecified) | i | -1.1 | 107 | -9 | 11 | 97 | / | / | /
COc1ccccc1C(=O)COC(=O)c1ccc(N(C)C)cc1 | i | 0.62 | 174* | -80 | -7 | 108 | 175* | 134* | 132*
